Reference: ChEMBL document CHEMBL3877339, “Efficient Semisynthesis of (-)-Pseudoirroratin A from (-)-Flexicaulin A and Assessment of Their Antitumor Activities” (ACS Med Chem Lett, 2017)
pIC50: −log10 of the molar value. Calls of active or inactive are those of the source. No cut-off for these calls is given here.

Legend:
[1] = tested on: HCT-116; assay: (§1) Cytotoxicity against human HCT116 cells assessed as reduction in cell viability after 48 hrs by MTT assay; type: functional, cell-based
In short: (§2)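 MTT viability assay over a compound concentration series in colorectal carcinoma cells; IC50 taken from dose–response curves. Mean ± SD of three separate experiments.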

[2] = as §1; type: functional, cell-based; settings: HCT-116, 48 h; in short: as §2
[3] = tested on: HCT-116; assay: Antiproliferative activity against human HCT116 cells at 2.5 ug/ml by light microscopic method; type: functional, cell-based
In short: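 HCT-116 cells grown at relatively high density, untreated or compound-treated, then viewed by light microscopy at 10× magnification.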

[4] = tested on: Mus musculus; assay: Toxicity in BALB/c mouse xenografted with human HCT116 cells assessed as change in body weight at 20 mg/kg, ip administered every other day for 14 days; type: organism-based, HCT-116; settings: in vivo, 336 h
[5] = tested on: HT-29; assay: (§3) Cytotoxicity against human HT-29 cells assessed as reduction in cell viability after 48 hrs by MTT assay; type: functional, cell-based; in short: as §2
[6] = as §3; type: functional, cell-based; settings: HT-29, 48 h; in short: as §2
[7] = tested on: HCT-116; assay: Induction of apoptosis in human HCT116 cells assessed as necrotic cells at 5 ug/ml after 48 hrs by Annexin V-FITC/propidium iodide staining based flow cytometry (reference value: 1.3%); type: functional
[8] = tested on: HCT-116; assay: Induction of apoptosis in human HCT116 cells assessed as late apoptotic cells at 0.5 ug/ml after 48 hrs by Annexin V-FITC/propidium iodide staining based flow cytometry (reference value: 3.6%); type: functional
[9] = tested on: HCT-116; assay: Antitumor activity against human HCT116 cells xenografted in BALB/c nude mouse assessed as inhibition of tumor volume at 20 mg/kg, ip administered every other day for 14 days; type: functional, organism-based
In short: (§4)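 HCT-116 cells implanted subcutaneously in the flanks of nude mice. Compound given intraperitoneally at 20 mg/kg every other day for 14 days; controls got vehicle. Tumour volume measured per animal at set time points, and tumours excised at study end; mean ± SD, n = 10 per group.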

[10] = tested on: HCT-116; assay: Induction of apoptosis in human HCT116 cells assessed as necrotic cells at 0.5 ug/ml after 48 hrs by Annexin V-FITC/propidium iodide staining based flow cytometry (reference value: 1.3%); type: functional
[11] = tested on: HCT-116; assay: Induction of apoptosis in human HCT116 cells cytoplasmic extract assessed as increase in cleaved caspase-3 expression at 0.3125 to 2.5 ug/ml after 48 hrs by Western blot method; type: functional, cell-based
In short: (§5)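 HCT-116 cells treated at 0–2.5 μg/mL, then split into cytoplasmic and nuclear extracts for Western blotting. The cytoplasmic fraction was probed for cleaved PARP, cleaved caspase-3, phospho-ERK and survivin, with α-tubulin as loading control. The nuclear fraction was probed for HDAC1, with histone H3 as loading control.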

[12] = tested on: HCT-116; assay: Induction of apoptosis in human HCT116 cells assessed as early apoptotic cells at 0.5 ug/ml after 48 hrs by Annexin V-FITC/propidium iodide staining based flow cytometry (reference value: 3.7%); type: functional
[13] = tested on: HCT-116; assay: Induction of apoptosis in human HCT116 cells assessed as early apoptotic cells at 5 ug/ml after 48 hrs by Annexin V-FITC/propidium iodide staining based flow cytometry (reference value: 3.7%); type: functional
[14] = tested on: HCT-116; assay: Induction of apoptosis in human HCT116 cells assessed as early apoptotic cells at 2 ug/ml after 48 hrs by Annexin V-FITC/propidium iodide staining based flow cytometry (reference value: 3.7%); type: functional
[15] = tested on: HCT-116; assay: Increase in ERK phosphorylation in human HCT116 cells cytoplasmic extract at 0.3125 to 2.5 ug/ml after 48 hrs by Western blot method; type: cell-based; in short: as §5
[16] = tested on: HCT-116; assay: Induction of apoptosis in human HCT116 cells assessed as necrotic cells at 10 ug/ml after 48 hrs by Annexin V-FITC/propidium iodide staining based flow cytometry (reference value: 1.3%); type: functional
[17] = Downregulation of HDAC1 expression in human HCT116 cells nuclear extract at >0.625 ug/ml after 48 hrs by Western blot method; type: functional, cell-based; settings: HCT-116; in short: as §5
[18] = tested on: HCT-116; assay: Induction of apoptosis in human HCT116 cells assessed as late apoptotic cells at 5 ug/ml after 48 hrs by Annexin V-FITC/propidium iodide staining based flow cytometry (reference value: 3.6%); type: functional
[19] = tested on: HCT-116; assay: Antitumor activity against human HCT116 cells xenografted in BALB/c nude mouse assessed as inhibition of tumor weight at 20 mg/kg, ip administered every other day for 14 days; type: functional, organism-based; in short: as §4
[20] = tested on: HCT-116; assay: Induction of apoptosis in human HCT116 cells assessed as early apoptotic cells at 10 ug/ml after 48 hrs by Annexin V-FITC/propidium iodide staining based flow cytometry (reference value: 3.7%); type: functional
[21] = tested on: HCT-116; assay: Induction of apoptosis in human HCT116 cells assessed as late apoptotic cells at 1 ug/ml after 48 hrs by Annexin V-FITC/propidium iodide staining based flow cytometry (reference value: 3.6%); type: functional
[22] = tested on: HCT-116; assay: Induction of apoptosis in human HCT116 cells after 48 hrs by Annexin V-FITC/propidium iodide staining based flow cytometry; type: functional, cell-based
[23] = tested on: HCT-116; assay: Induction of apoptosis in human HCT116 cells assessed as necrotic cells at 1 ug/ml after 48 hrs by Annexin V-FITC/propidium iodide staining based flow cytometry (reference value: 1.3%); type: functional
[24] = tested on: HCT-116; assay: Induction of apoptosis in human HCT116 cells assessed as late apoptotic cells at 2 ug/ml after 48 hrs by Annexin V-FITC/propidium iodide staining based flow cytometry (reference value: 3.6%); type: functional
[25] = tested on: HCT-116; assay: Induction of apoptosis in human HCT116 cells cytoplasmic extract assessed as decrease in survivin expression at 0.3125 to 2.5 ug/ml after 48 hrs by Western blot method; type: functional, cell-based; in short: as §5
[26] = tested on: HCT-116; assay: Induction of apoptosis in human HCT116 cells assessed as late apoptotic cells at 10 ug/ml after 48 hrs by Annexin V-FITC/propidium iodide staining based flow cytometry (reference value: 3.6%); type: functional
[27] = tested on: HCT-116; assay: Induction of apoptosis in human HCT116 cells cytoplasmic extract assessed as increase in cleaved PARP expression at 0.3125 to 2.5 ug/ml after 48 hrs by Western blot method; type: functional, cell-based; in short: as §5
[28] = tested on: HCT-116; assay: Induction of apoptosis in human HCT116 cells assessed as necrotic cells at 2 ug/ml after 48 hrs by Annexin V-FITC/propidium iodide staining based flow cytometry (reference value: 1.3%); type: functional
[29] = tested on: HCT-116; assay: Induction of apoptosis in human HCT116 cells assessed as early apoptotic cells at 1 ug/ml after 48 hrs by Annexin V-FITC/propidium iodide staining based flow cytometry (reference value: 3.7%); type: functional

C=C1C(=O)[C@@]23[C@H](O)C[C@@H]4C(C)(C)CCC[C@@]4(COC(C)=O)[C@@H]2[C@@H](O)C[C@@H]1[C@H]3O [FLEXICANLIN A]
Activity [1]: Dose-dependent effect | pIC50 [2]: 5.14 | Activity [3]: Active | Activity [4]: Non-Toxic | Activity [5]: Dose-dependent effect | pIC50 [6]: 4.98

C=C1C(=O)[C@]23[C@H](O)C[C@@H]4C(C)(C)CCC[C@]45CO[C@](O)(C[C@@H]1[C@H]2O)[C@@H]53 [PSEUDOIRRORATIN A]
Activity [7]: 21.1% | Activity [8]: 5.3% | Activity [9]: Active | Activity [10]: 3.1% | Activity [1]: Dose-dependent effect | pIC50 [2]: 5.31 | Activity [11]: Active | Activity [12]: 8.5% | Activity [13]: 26.2% | Activity [3]: Active | Activity [14]: 18.3% | Activity [15]: Active | Activity [16]: 13.8% | Activity [17]: Active | Activity [18]: 24.7% | Activity [4]: Non-Toxic | Activity [5]: Dose-dependent effect | pIC50 [6]: 5.23 | Activity [19]: Active | Activity [20]: 33.9% | Activity [21]: 17% | Activity [22]: Dose-dependent effect | Activity [23]: 11.1% | Activity [24]: 27.8% | Activity [25]: Active | Activity [26]: 30.2% | Activity [27]: Active | Activity [28]: 14.7% | Activity [29]: 10%
